ChEMBL document CHEMBL1128714, “Synthesis and anti-HIV activity of 1,1'-dideoxygossypol and related compounds” (J Med Chem, 1995)

Experiments:
HeLa [1] = assay: Highest concentration at which no visible changes in cell morphology or monolayer adhesion was detected.; type: functional, Homo sapiens
HeLa [2] = assay: Compound was evaluated for the anti HIV activity in HT46c (HeLaT4+) cells as host cells for H9/HIV-IIIB strain of the HIV-1 virus; anti HIV activity masked by cytotoxicity; type: functional, cell-based, Homo sapiens
HeLa [3] = assay: Compound was evaluated for the anti HIV activity in HT46c (HeLaT4+) cells as host cells for H9/HIV-IIIB strain of the HIV-1 virus; type: functional, cell-based; settings: Homo sapiens
Summary of the method: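 HT46c (HeLaT4+) cells were plated at 5×10^4 cells/well in RPMI 1640 with 10% FBS and attached overnight. They were infected with HIV-1 H9/HIV-IIIB at an input giving 100–200 foci/well in positive controls by day 3. Compound was tested at 0.01, 0.1, 1.0, 5.0 and 20 μM for 3 days at 37 °C, 5% CO2. Foci were counted by focal immunoassay on methanol-fixed monolayers, and EC50 was derived.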

Row | Compound | TC (HeLa [1]) | EC50 (HeLa [2]) | EC50 (HeLa [3])
1 | Cc1ccc2c(C(=O)O)c(O)c(O)c(C(C)C)c2c1 | >20 µM | – | –
2 | Cc1cc2c(C(C)C)c(O)c(O)c(C=O)c2cc1-c1cc2c(C=O)c(O)c(O)c(C(C)C)c2cc1C | >1 µM | anti HIV activity masked by cytotoxicity | –
3 | Cc1ccc2c(C=O)c(O)c(O)c(C(C)C)c2c1 | >1 µM | – | 20 µM
4 | Cc1cc2c(C(C)C)c(O)c(O)c(C(=O)O)c2cc1-c1cc2c(C(=O)O)c(O)c(O)c(C(C)C)c2cc1C | >5 µM | – | 0.7 µM
